These results are taken from ChEMBL document CHEMBL1134852, “A new class of potent nonpeptide luteinizing hormone-releasing hormone (LHRH) antagonists: design and synthesis of 2-phenylimidazo[1,2-a]pyrimidin-5-ones” (Bioorg Med Chem Lett, 2002).

The test concerns the target T1, Gonadotropin-releasing hormone receptor (Homo sapiens, UniProt P30968).
T1 sequence (P30968 whole entry): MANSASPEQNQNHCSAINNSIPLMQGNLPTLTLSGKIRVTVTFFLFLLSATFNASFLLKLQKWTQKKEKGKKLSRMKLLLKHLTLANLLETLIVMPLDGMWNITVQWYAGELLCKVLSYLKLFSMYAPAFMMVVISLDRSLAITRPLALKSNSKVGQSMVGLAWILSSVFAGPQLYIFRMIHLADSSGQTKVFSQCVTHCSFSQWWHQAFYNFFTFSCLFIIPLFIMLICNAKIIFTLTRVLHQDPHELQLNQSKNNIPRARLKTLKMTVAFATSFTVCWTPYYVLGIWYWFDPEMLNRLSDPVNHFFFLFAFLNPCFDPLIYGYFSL
Description: In vitro inhibition of specific [125I]leuprorelin binding to the cloned human LHRH receptor expressed in chinese hamster ovary cells. The test is classed as cell-based, CHO. Summed up:
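Membranes from CHO cells expressing the receptor (0.2 mg/mL) incubated with [125I][Tyr5]leuprorelin (0.12–0.15 nM) and varied test compound, 60 min at 25 °C, Tris 25 mM/EDTA/0.1% BSA/protease inhibitors buffer, pH 7.5. Stopped with ice-cold buffer, filtered on PEI-coated glass fibre, radioactivity counted. Nonspecific binding with […] unlabeled leuprorelin; IC50 from pseudo-Hill fit.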

`CCOC(=O)c1cn(Cc2c(F)cccc2F)c2nc(-c3ccc(NC(=O)c4ccccc4)cc3)c(CN(C)Cc3ccccc3)n2c1=O` showed an IC50 of 20 nM.
To `CCOC(=O)c1cn(Cc2c(F)cccc2F)c2nc(-c3ccc(NC(=O)NOC)cc3)c(CN(C)Cc3ccccc3)n2c1=O` belongs 0.7 nM; to `C=CC(=O)Nc1ccc(-c2nc3n(Cc4c(F)cccc4F)cc(C(=O)OCC)c(=O)n3c2CN(C)Cc2ccccc2)cc1`, 3 nM.
As for `CCNC(=O)Nc1ccc(-c2nc3n(Cc4c(F)cccc4F)cc(C(=O)OC(C)C)c(=O)n3c2CN(C)Cc2ccccc2)cc1`, the figure is 0.3 nM; as for `CCOC(=O)c1cn(Cc2c(F)cccc2F)c2nc(-c3ccc(NC(=O)c4ccoc4)cc3)c(CN(C)Cc3ccccc3)n2c1=O`, 3 nM; as for `CCOC(=O)c1cn(Cc2c(F)cccc2F)c2nc(-c3ccc(NC(=O)c4ccsc4)cc3)c(CN(C)Cc3ccccc3)n2c1=O`, 7 nM.
Compound `CCOC(=O)c1cn(Cc2c(F)cccc2F)c2nc(-c3ccc(NC(=O)CC)cc3)c(CN(C)Cc3ccccc3)n2c1=O` registered an IC50 of 10 nM.
In turn, `CCOC(=O)c1cn(Cc2c(F)cccc2F)c2nc(-c3ccc(NC(=O)C(C)C)cc3)c(CN(C)Cc3ccccc3)n2c1=O` yielded a 50% inhibitory concentration (IC50) of 30 nM. Against the preceding compound, the IC50 is about 3-fold higher.
In turn, `CCOC(=O)c1cn(Cc2c(F)cccc2F)c2nc(-c3ccc(NC(=O)C4CC4)cc3)c(CN(C)Cc3ccccc3)n2c1=O` returned an IC50 of 5 nM.
As for `CONC(=O)Nc1ccc(-c2nc3n(Cc4c(F)cccc4F)cc(C(=O)OC(C)C)c(=O)n3c2CN(C)Cc2ccccc2)cc1`, the figure is 0.4 nM.

The term IC50 denotes the point on the concentration scale where inhibition reaches its midpoint. Read a low IC50 as greater potency in that assay.
